In ChEMBL document CHEMBL1944524, “Synthesis and structure-activity relationship of 5-pyridazin-3-one phenoxypiperidines as potent, selective histamine H(3) receptor inverse agonists” (Bioorg Med Chem Lett, 2012):
Calls of active or inactive are those of the source. The calls are words filed in the database; no cut-off is given here.

Key:
Salmonella typhimurium [1] = assay: Genotoxicity against Salmonella Typhimurium TA1537 by Ames test in the absence of rat liver S9 fraction; format: toxicity, organism-based; details: salmonella enterica subsp. enterica serovar typhimurium
[2] = Genotoxicity against mouse lymphocytes by micronuclei test in the presence of rat liver S9 fraction; format: toxicity, Lymphocyte
[3] = Genotoxicity against mouse lymphocytes by micronuclei test in the absence of rat liver S9 fraction; format: toxicity, cell-based; details: lymphocyte
[4] = Half life in rat at 1 mg/kg, iv; format: ADME, organism-based; design: dose 1 mg/kg, route intravenous; details: in vivo
Summary of the method: (§1)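 Rat PK study, dosed 1 mg/kg iv plus 10 or 5 mg/kg po. iv vehicle 3% DMSO, 30% solutol, 67% phosphate buffered saline; oral vehicle 50% Tween 80, 40% propylene carbonate, 10% propylene glycol.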

[5] = Volume of distribution in rat at 1 mg/kg, iv; format: ADME, organism-based; design: dose 1 mg/kg, route intravenous; details: in vivo; summary of the method: as §1
[6] = Clearance in rat at 1 mg/kg, iv; format: ADME, organism-based; design: dose 1 mg/kg, route intravenous; details: in vivo; summary of the method: as §1
[7] = Cmax in rat at 10 mg/kg, po; format: ADME, organism-based; design: dose 10 mg/kg, route oral; details: in vivo; summary of the method: as §1
[8] = Tmax in rat at 10 mg/kg, po; format: ADME, organism-based; design: dose 10 mg/kg, route oral; details: in vivo; summary of the method: as §1
[9] = Oral bioavailability in rat at 10 mg/kg; format: ADME, organism-based; details: in vivo; summary of the method: as §1
[10] = AUC in rat at 10 mg/kg, po; format: ADME, organism-based; design: dose 10 mg/kg, route oral; details: plasma; summary of the method: as §1
[11] = Ratio of drug level in brain to plasma in rat at 10 mg/kg, ip after 6 hrs; format: ADME, organism-based; design: dose 10 mg/kg, route intraperitoneal; details: read-out: BPR
Summary of the method: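 Brain and plasma levels measured in rat 6 h after a 10 mg/kg ip dose; value is brain/plasma ratio.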

Rattus norvegicus [12] = assay: Inhibition of RAMH-induced water drinking in ip dosed rat dipsogenia model; format: functional
Summary of the method: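 Rat dipsogenia model: water drinking induced by H3 agonist R-alpha-methylhistamine; test article given ip beforehand; inhibition of drinking measured and ED50 (mg/kg) derived.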

Rattus norvegicus [13] = assay: Wake promoting activity in Sprague-Dawley rat EEG/EMG sleep-wake model assessed as slow-wave sleep onset time at 1 mg/kg, ip after 4 hrs (reference value: 34.9 +/- 5.1 mins); format: functional; details: route intraperitoneal
Summary of the method: (§2)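 Male Sprague Dawley rats surgically implanted for chronic EEG and EMG recording; test agent given ip, vehicle group as control; n = 6-7/group. […] Mean + SEM; Dunnett's test versus vehicle.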

Rattus norvegicus [14] = assay: Wake promoting activity in Sprague-Dawley rat EEG/EMG sleep-wake model assessed as slow-wave sleep onset time at 3 mg/kg, ip after 4 hrs (reference value: 34.9 +/- 5.1 mins); format: functional; details: route intraperitoneal; summary of the method: as §2
Rattus norvegicus [15] = assay: Wake promoting activity in Sprague-Dawley rat EEG/EMG sleep-wake model assessed as increase in wake time at 10 mg/kg, ip after 4 hrs; format: functional; details: route intraperitoneal
Summary of the method: (§3)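 Male Sprague Dawley rats surgically implanted for chronic EEG/EMG recording; ip dosing during normal quiet period; cumulative wake time over 4 h post dose vs vehicle; n = 6-7/group, mean + SEM, Dunnett's test vs vehicle.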

Rattus norvegicus [16] = assay: Wake promoting activity in Sprague-Dawley rat EEG/EMG sleep-wake model assessed as increase in wake time at 30 mg/kg, ip after 4 hrs; format: functional; details: route intraperitoneal; summary of the method: as §3
Rattus norvegicus [17] = assay: Wake promoting activity in Sprague-Dawley rat EEG/EMG sleep-wake model assessed as maximum cumulative wake time at 30 mg/kg, ip at 6 hrs; format: functional; details: route intraperitoneal
Rattus norvegicus [18] = assay: Wake promoting activity in Sprague-Dawley rat EEG/EMG sleep-wake model assessed as maximum cumulative wake time at 30 mg/kg, ip up to 17 hrs; format: functional, organism-based; design: dose 30 mg/kg
Rattus norvegicus [19] = assay: Wake promoting activity in Sprague-Dawley rat EEG/EMG sleep-wake model assessed as increase in wake time at 30 mg/kg, ip after 4 hrs relative to control; format: functional; details: route intraperitoneal; summary of the method: as §2
Rattus norvegicus [20] = assay: Toxicity in Sprague-Dawley rat assessed as hypersomnolence at 1 to 30 mg/kg, ip after 4 hrs; format: organism-based; design: dose 1-30 mg/kg, route intraperitoneal; details: in vivo
Histamine H3 receptor [21] = target: Histamine H3 receptor (Rattus norvegicus, UniProt Q9QYN8); assay: Displacement of [3H]N-alpha-methylhistamine from rat histamine H3 receptor expressed in CHO cells; format: cell-based
Histamine H3 receptor [22] = target: T1, Histamine H3 receptor (Homo sapiens, UniProt Q9Y5N1); assay: Displacement of [3H]N-alpha-methylhistamine from human histamine H3 receptor expressed in CHO cells; format: cell-based
[23] = target: Voltage-gated inwardly rectifying potassium channel KCNH2 (Homo sapiens, UniProt Q12809); assay: Inhibition of human ERG by patch clamp assay
[24] = Half life in human liver microsomes; format: ADME, Microsome
Summary of the method: (§4)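 Stability in liver microsomes from rat, dog or human; half-life (min) determined.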

[25] = Half life in rat liver microsomes; format: ADME, Microsome; summary of the method: as §4
[26] = Half life in dog liver microsomes; format: ADME, Canis lupus familiaris, Microsome; summary of the method: as §4
[27] = Inhibition of cytochrome P450; format: ADME
Summary of the method: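 CYP inhibition assessed against 5 CYP isoforms; IC50 determined.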

[28] = target: Histamine H1 receptor (Homo sapiens) (UniProt P35367); assay: Inhibition of human histamine H1 receptor at 10 uM
Summary of the method: (§5)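 Selectivity screen against human H1, H2 and H4 receptors; percent inhibition at 10 µM.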

[29] = target: Histamine H2 receptor (Homo sapiens) (UniProt P25021); assay: Inhibition of human histamine H2 receptor at 10 uM; summary of the method: as §5
[30] = target: Histamine H4 receptor (Homo sapiens) (UniProt Q9H3N8); assay: Inhibition of human histamine H4 receptor at 10 uM; summary of the method: as §5
Histamine H3 receptor [31] = target: T1, Histamine H3 receptor; assay: Inverse agonist activity at human histamine H3 histamine receptor by [35S]GTPgammaS binding assay; format: functional
Summary of the method: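 Functional assay measuring [35S]GTPγS binding at the human H3 receptor. Inverse agonist potency is reported as an EC50.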

[32] = Inhibition of alpha-adrenergic receptor at 10 uM
Summary of the method: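 Broad panel of 101 GPCRs, ion channels and enzymes; percent inhibition at 10 µM.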

[33] = Aqueous solubility of the compound at pH 2; format: physicochemical; details: buffer
Summary of the method: (§6)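 Water solubility measured at pH 2 and at pH 7.4, in […].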

[34] = Aqueous solubility of the compound at pH 7.4; format: physicochemical; details: buffer; summary of the method: as §6
[35] = Apparent permeability of the compound across human Caco2 cells; format: ADME, cell-based; details: Caco-2
Summary of the method: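 Caco-2 monolayer permeability; apparent permeability (Papp, cm/s) reported.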

[36] = Plasma protein binding in rat; format: ADME, cell-free; details: read-out: PPB (converted)
Summary of the method: (§7)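 In vitro binding to plasma proteins of rat, dog and human; percent bound.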

[37] = Plasma protein binding in dog; format: ADME, cell-free, Canis lupus familiaris; details: read-out: PPB (converted); summary of the method: as §7
[38] = Plasma protein binding in human; format: ADME, cell-free; details: read-out: PPB (converted); summary of the method: as §7
Salmonella typhimurium [39] = assay: Genotoxicity against Salmonella Typhimurium TA98 by Ames test in the presence of rat liver S9 fraction; format: toxicity, organism-based; details: salmonella enterica subsp. enterica serovar typhimurium
Salmonella typhimurium [40] = assay: Genotoxicity against Salmonella Typhimurium TA100 by Ames test in the presence of rat liver S9 fraction; format: toxicity, organism-based; details: salmonella enterica subsp. enterica serovar typhimurium
Salmonella typhimurium [41] = assay: Genotoxicity against Salmonella Typhimurium TA102 by Ames test in the presence of rat liver S9 fraction; format: toxicity, organism-based; details: salmonella enterica subsp. enterica serovar typhimurium
Salmonella typhimurium [42] = assay: Genotoxicity against Salmonella Typhimurium TA1535 by Ames test in the presence of rat liver S9 fraction; format: toxicity, organism-based; details: salmonella enterica subsp. enterica serovar typhimurium
Salmonella typhimurium [43] = assay: Genotoxicity against Salmonella Typhimurium TA1537 by Ames test in the presence of rat liver S9 fraction; format: toxicity, organism-based; details: salmonella enterica subsp. enterica serovar typhimurium
Salmonella typhimurium [44] = assay: Genotoxicity against Salmonella Typhimurium TA98 by Ames test in the absence of rat liver S9 fraction; format: toxicity, organism-based; details: salmonella enterica subsp. enterica serovar typhimurium
Salmonella typhimurium [45] = assay: Genotoxicity against Salmonella Typhimurium TA100 by Ames test in the absence of rat liver S9 fraction; format: toxicity, organism-based; details: salmonella enterica subsp. enterica serovar typhimurium
Salmonella typhimurium [46] = assay: Genotoxicity against Salmonella Typhimurium TA102 by Ames test in the absence of rat liver S9 fraction; format: toxicity, organism-based; details: salmonella enterica subsp. enterica serovar typhimurium
Salmonella typhimurium [47] = assay: Genotoxicity against Salmonella Typhimurium TA1535 by Ames test in the absence of rat liver S9 fraction; format: toxicity, organism-based; details: salmonella enterica subsp. enterica serovar typhimurium

T1 sequence (Q9Y5N1 whole entry): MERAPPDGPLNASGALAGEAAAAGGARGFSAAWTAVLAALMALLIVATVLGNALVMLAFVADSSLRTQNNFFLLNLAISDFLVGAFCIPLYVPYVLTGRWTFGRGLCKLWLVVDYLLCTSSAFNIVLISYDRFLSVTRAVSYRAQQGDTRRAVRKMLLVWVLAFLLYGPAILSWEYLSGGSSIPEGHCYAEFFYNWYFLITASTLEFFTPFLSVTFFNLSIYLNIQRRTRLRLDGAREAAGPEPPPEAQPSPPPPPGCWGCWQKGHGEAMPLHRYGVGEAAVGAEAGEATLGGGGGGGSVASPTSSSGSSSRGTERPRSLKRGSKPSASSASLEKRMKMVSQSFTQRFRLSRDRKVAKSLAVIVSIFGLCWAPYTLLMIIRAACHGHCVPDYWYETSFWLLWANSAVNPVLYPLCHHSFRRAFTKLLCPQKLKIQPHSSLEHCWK
Chain of Voltage-gated inwardly rectifying potassium channel KCNH2 (Q12809 whole entry): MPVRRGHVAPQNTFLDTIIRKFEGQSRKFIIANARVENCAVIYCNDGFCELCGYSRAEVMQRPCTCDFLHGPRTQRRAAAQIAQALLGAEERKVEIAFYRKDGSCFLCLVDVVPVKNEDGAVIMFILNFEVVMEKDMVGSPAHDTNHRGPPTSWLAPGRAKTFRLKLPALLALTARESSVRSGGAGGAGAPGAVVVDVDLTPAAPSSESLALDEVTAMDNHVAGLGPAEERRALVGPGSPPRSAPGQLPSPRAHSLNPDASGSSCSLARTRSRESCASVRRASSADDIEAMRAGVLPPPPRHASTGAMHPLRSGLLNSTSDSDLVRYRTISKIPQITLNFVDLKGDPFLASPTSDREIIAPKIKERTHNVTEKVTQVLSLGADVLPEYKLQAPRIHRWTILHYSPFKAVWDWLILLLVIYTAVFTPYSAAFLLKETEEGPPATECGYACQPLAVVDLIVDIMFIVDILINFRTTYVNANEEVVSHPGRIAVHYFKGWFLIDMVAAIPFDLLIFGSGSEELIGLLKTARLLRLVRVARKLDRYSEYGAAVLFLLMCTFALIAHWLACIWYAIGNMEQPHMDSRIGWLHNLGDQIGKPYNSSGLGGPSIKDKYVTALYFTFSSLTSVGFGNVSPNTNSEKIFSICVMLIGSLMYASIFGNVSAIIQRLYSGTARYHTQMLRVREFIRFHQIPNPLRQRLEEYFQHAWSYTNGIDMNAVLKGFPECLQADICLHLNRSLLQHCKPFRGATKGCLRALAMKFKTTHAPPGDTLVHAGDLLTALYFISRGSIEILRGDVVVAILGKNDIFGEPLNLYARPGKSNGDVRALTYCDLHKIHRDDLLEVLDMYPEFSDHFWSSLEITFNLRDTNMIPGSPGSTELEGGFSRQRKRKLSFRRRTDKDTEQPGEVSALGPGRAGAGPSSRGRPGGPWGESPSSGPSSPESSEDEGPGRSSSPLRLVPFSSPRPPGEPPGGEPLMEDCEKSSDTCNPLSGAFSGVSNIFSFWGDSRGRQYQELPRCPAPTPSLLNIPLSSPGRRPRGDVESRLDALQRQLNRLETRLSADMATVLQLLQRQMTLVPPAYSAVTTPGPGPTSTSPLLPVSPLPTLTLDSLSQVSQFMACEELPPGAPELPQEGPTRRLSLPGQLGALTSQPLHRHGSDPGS
Chain of Histamine H2 receptor (Homo sapiens) (P25021 whole entry): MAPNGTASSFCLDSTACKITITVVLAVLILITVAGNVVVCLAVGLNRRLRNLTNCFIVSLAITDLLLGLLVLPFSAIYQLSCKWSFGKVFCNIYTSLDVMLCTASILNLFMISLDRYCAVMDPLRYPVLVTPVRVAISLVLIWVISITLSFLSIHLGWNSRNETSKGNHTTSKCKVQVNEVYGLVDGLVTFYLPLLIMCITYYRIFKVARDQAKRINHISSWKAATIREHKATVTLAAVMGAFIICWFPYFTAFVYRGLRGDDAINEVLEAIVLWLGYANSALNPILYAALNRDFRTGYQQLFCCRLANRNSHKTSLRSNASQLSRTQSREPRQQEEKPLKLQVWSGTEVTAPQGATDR
Chain of Histamine H3 receptor (Rattus norvegicus, UniProt Q9QYN8) (Q9QYN8 whole entry): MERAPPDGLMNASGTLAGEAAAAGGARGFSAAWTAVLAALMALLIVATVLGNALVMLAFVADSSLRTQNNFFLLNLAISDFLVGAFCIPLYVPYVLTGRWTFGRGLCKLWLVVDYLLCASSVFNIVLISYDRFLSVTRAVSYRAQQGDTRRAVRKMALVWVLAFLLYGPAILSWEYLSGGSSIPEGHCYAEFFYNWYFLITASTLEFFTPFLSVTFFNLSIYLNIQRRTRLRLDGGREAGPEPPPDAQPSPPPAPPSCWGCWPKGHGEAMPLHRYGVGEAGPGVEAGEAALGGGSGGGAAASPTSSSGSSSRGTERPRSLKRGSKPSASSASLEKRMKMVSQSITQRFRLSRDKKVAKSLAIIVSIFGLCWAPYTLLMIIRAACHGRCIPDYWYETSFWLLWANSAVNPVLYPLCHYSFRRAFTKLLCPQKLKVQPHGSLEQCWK
Chain of Histamine H4 receptor (Homo sapiens) (Q9H3N8 whole entry): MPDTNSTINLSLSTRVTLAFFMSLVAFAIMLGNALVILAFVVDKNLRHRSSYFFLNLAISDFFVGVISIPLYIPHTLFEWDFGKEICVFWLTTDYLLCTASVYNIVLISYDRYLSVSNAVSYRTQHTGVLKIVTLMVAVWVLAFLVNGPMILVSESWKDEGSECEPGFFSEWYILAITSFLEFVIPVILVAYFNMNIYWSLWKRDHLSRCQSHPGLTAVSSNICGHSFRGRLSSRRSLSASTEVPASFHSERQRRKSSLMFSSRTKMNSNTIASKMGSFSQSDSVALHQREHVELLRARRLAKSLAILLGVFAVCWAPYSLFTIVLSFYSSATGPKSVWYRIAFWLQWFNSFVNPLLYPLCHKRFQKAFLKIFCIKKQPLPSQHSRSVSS
Chain of Histamine H1 receptor (Homo sapiens) (P35367 whole entry): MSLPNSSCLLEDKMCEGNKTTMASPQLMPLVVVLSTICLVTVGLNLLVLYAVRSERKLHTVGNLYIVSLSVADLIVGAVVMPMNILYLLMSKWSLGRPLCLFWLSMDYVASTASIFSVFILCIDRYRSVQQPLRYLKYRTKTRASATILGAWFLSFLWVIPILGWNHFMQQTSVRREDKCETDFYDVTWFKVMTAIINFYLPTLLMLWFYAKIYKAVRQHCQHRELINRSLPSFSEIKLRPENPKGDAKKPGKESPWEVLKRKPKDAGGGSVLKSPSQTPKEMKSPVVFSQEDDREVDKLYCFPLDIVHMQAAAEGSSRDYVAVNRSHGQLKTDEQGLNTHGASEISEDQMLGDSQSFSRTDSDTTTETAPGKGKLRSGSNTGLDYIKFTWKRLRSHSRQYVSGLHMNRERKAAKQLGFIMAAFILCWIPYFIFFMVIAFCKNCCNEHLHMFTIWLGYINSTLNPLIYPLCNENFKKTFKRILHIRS

In the case of `Cc1n[nH]c(=O)cc1-c1ccc(OC2CCN(C3CCC3)CC2)cc1`, the Activity (Salmonella typhimurium [1]) is reported as “Non-toxic”, the Activity [2] is reported as “Non-toxic” and the Activity [3] is reported as “Non-toxic”. For the same compound, the half-life [4] was 1.5 h, the Vd [5] was 3.4 L/kg and the clearance [6] was 25 mL/min/kg. It also gave a Cmax [7] of 673 ng/mL, a Tmax [8] of 1 h and a bioavailability [9] of 68%. For the same compound, the AUC [10] was 4870 ng·h/mL, the Kp at 6 h [11] was 2.3 and the ED50 (Rattus norvegicus [12]) was 0.02 mg/kg. The Time (Rattus norvegicus [13]) was 35.3 min, the Time (Rattus norvegicus [14]) was 45 min and the Time (Rattus norvegicus [15]) was 167 min. The Time (Rattus norvegicus [16]) was 226 min, the Time (Rattus norvegicus [17]) was 163 min and the Activity (Rattus norvegicus [18]) was “Active”. The Activity (Rattus norvegicus [19]) was 178%, the Activity (Rattus norvegicus [20]) was “Non-toxic” and the Ki (Histamine H3 receptor [21]) was 6 nM. It also gave a Ki (Histamine H3 receptor [22]) of 5 nM, an IC50 [23] of 7000 nM and a half-life [24] greater than 0.667 h. The half-life [25] was greater than 0.667 h, the half-life [26] was greater than 0.667 h and the IC50 [27] was greater than 30000 nM. It also gave an inhibition [28] of less than 20%, an inhibition [29] of less than 20% and an inhibition [30] of less than 20%. It also gave an EC50 (Histamine H3 receptor [31]) of 1.1 nM, an inhibition [32] greater than 50% and a solubility [33] greater than 140 µg/mL. The solubility [34] was greater than 140 µg/mL, the Papp [35] was 14.9 ×10⁻⁶ cm/s and the fraction unbound [36] was 0.46. For the same compound, the fraction unbound [37] was 0.57, the fraction unbound [38] was 0.42 and the Activity (Salmonella typhimurium [39]) was “Non-toxic”. For the same compound, the Activity (Salmonella typhimurium [40]) was “Non-toxic”, the Activity (Salmonella typhimurium [41]) was “Non-toxic” and the Activity (Salmonella typhimurium [42]) was “Non-toxic”. For the same compound, the Activity (Salmonella typhimurium [43]) was “Non-toxic”, the Activity (Salmonella typhimurium [44]) was “Non-toxic” and the Activity (Salmonella typhimurium [45]) was “Non-toxic”. The Activity (Salmonella typhimurium [46]) was “Non-toxic” and the Activity (Salmonella typhimurium [47]) was “Non-toxic”.
